Values after ≈ are worked out from the molar mass of the structure shown.
Tests used:
Aspergillus flavus = assay: Antifungal activity against Aspergillus flavus PTCC 5003 after 48 hrs by microplate alamar blue assay; format: functional; settings: PTCC 5003, 48 h
In short: (§1)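 Fungi from Persian type culture collection, tested in RPMI 1640 buffered with MOPS at pH 7.0. Final inoculum 1.5 ×10⁵. Compounds in DMSO, twofold serial dilutions over 8–512 in 96-well plates with Alamar Blue, incubated 48 h at 25 °C. MIC is the lowest concentration blocking the blue-to-pink shift. Ketoconazole was the reference agent.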

Staphylococcus aureus = assay: Antibacterial activity against Staphylococcus aureus PTCC 1337 after 24 hrs by microplate alamar blue assay; format: functional; settings: for MIC: Staphylococcus aureus, PTCC 1337, 24 h
In short: (§2)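 Bacteria from Persian type culture collection grown in Mueller–Hinton broth. Inoculum suspensions adjusted to 0.5 McFarland, final inoculum 1.5 ×10⁴. Compounds dissolved in DMSO, serially diluted twofold across the 8–512 range in 96-well plates, Alamar Blue added, sealed plates incubated 24 h at 37 °C. MIC is the lowest concentration preventing the blue-to-pink colour change. Ciprofloxacin was the reference drug.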

[1] = tested on: Salmonella enterica subsp. enterica; assay: Antibacterial activity against Salmonella enteritidis PTCC 1091 after 24 hrs by microplate alamar blue assay; format: functional, Salmonella enterica subsp. enterica serovar Enteritidis; settings: PTCC 1091, 24 h; in short: as §2
Pseudomonas aeruginosa = assay: Antibacterial activity against Pseudomonas aeruginosa PTCC 1074 after 24 hrs by microplate alamar blue assay; format: functional; settings: for MIC: Pseudomonas aeruginosa, PTCC 1074, 24 h; in short: as §2
Bacillus subtilis = assay: Antibacterial activity against Bacillus subtilis PTCC 1023 after 24 hrs by microplate alamar blue assay; format: functional; settings: PTCC 1023, 24 h; in short: as §2
Candida albicans = assay: Antifungal activity against Candida albicans PTCC 5027 after 48 hrs by microplate alamar blue assay; format: functional; settings: for MIC: Candida albicans, PTCC 5027, 48 h; in short: as §1
Aspergillus niger = assay: Antifungal activity against Aspergillus niger 5021 after 48 hrs by microplate alamar blue assay; format: functional; settings: Aspergillus niger, 5021, 48 h; in short: as §1
Escherichia coli = assay: Antibacterial activity against Escherichia coli PTCC 1338 after 24 hrs by microplate alamar blue assay; format: functional; settings: PTCC 1338, 24 h; in short: as §2
Listeria monocytogenes = assay: Antibacterial activity against Listeria monocytogenes PTCC 1165 after 24 hrs by microplate alamar blue assay; format: functional; settings: PTCC 1165, 24 h; in short: as §2

| Compound | MIC (Aspergillus flavus) [µg/mL] | -logMIC (Staphylococcus aureus) | MIC (Staphylococcus aureus) [µg/mL] | MIC [1] [µg/mL] | -logMIC (Pseudomonas aeruginosa) | MIC (Pseudomonas aeruginosa) [µg/mL] | MIC (Bacillus subtilis) [µg/mL] | -logMIC (Candida albicans) | MIC (Candida albicans) [µg/mL] | MIC (Aspergillus niger) [µg/mL] | MIC (Escherichia coli) [µg/mL] | MIC (Listeria monocytogenes) [µg/mL] |
| --- | --- | --- | --- | --- | --- | --- | --- | --- | --- | --- | --- | --- |
| Cc1c(O)c(=O)ccn1-c1ccccc1 | > 512 | 3.89 | 128 (≈ 636 µM) | 128 (≈ 636 µM) | 3.29 | 512 (≈ 2540 µM) | 256 (≈ 1270 µM) | 3.29 | > 512 | > 512 | 128 (≈ 636 µM) | 512 (≈ 2540 µM) |
| CCc1[nH]cc(CN(C)C)c(=O)c1O | 512 (≈ 2610 µM) | 3.29 | 512 (≈ 2610 µM) | 256 (≈ 1300 µM) | 3.59 | 256 (≈ 1300 µM) | > 512 | 3.29 | 512 (≈ 2610 µM) | 512 (≈ 2610 µM) | 512 (≈ 2610 µM) | 512 (≈ 2610 µM) |
| Cc1cc(=O)c(OCc2ccccc2)c(CO)o1 |  | 3.59 |  |  | 3.59 |  |  | 3.89 |  |  |  |  |
| O=c1cc(CO)occ1OCc1ccccc1 |  | 3.59 |  |  | 3.89 |  |  | 3.89 |  |  |  |  |
| Cc1cc(=O)c(O)c(CO)o1 |  | 3.59 |  |  | 3.89 |  |  | 3.89 |  |  |  |  |
| Cc1[nH]cc(CN2CCCCC2)c(=O)c1O | > 512 | 3.29 | 16 (≈ 72 µM) | 16 (≈ 72 µM) | 3.59 | 512 (≈ 2300 µM) | 32 (≈ 144 µM) |  | 128 (≈ 576 µM) | 512 (≈ 2300 µM) | 64 (≈ 288 µM) | 64 (≈ 288 µM) |
| CCc1[nH]cc(CN(CC)CC)c(=O)c1O | 512 (≈ 2280 µM) | 3.29 | > 512 | 512 (≈ 2280 µM) | 3.59 | 256 (≈ 1140 µM) | 512 (≈ 2280 µM) | 3.29 | 512 (≈ 2280 µM) | 512 (≈ 2280 µM) | 512 (≈ 2280 µM) | 512 (≈ 2280 µM) |
| Cc1c(O)c(=O)ccn1-c1cccc(O)c1 | 256 (≈ 1180 µM) | 3.29 | 16 (≈ 73.7 µM) | 64 (≈ 295 µM) | 3.29 | 512 (≈ 2360 µM) | > 512 | 3.59 | 512 (≈ 2360 µM) | 512 (≈ 2360 µM) | 512 (≈ 2360 µM) | > 512 |
| Cc1cc(=O)c(OCc2ccccc2)c(C(=O)Nc2cccnc2)o1 |  | 3.59 |  |  | 3.89 |  |  | 4.49 |  |  |  |  |
| Cc1cc(=O)c(OCc2ccccc2)c(C(=O)Nc2cccc3ccccc23)o1 |  | 3.59 |  |  | 3.89 |  |  | 4.49 |  |  |  |  |
| Cc1cc(=O)c(O)c(C(=O)Nc2cccnc2)o1 |  | 4.19 |  |  | 3.89 |  |  | 3.89 |  |  |  |  |
| Cc1cc(=O)c(OCc2ccccc2)c(C=O)o1 |  | 4.19 |  |  | 3.89 |  |  | 3.89 |  |  |  |  |
| Cc1cc(=O)c(OCc2ccccc2)c(C(=O)O)o1 |  | 3.59 |  |  | 3.89 |  |  | 3.89 |  |  |  |  |
| CCc1[nH]cc(CN2CCCCC2)c(=O)c1O | 256 (≈ 1080 µM) | 3.29 | > 512 | 512 (≈ 2170 µM) | 3.59 | 256 (≈ 1080 µM) | 512 (≈ 2170 µM) | 3.29 | 128 (≈ 542 µM) | 512 (≈ 2170 µM) | 512 (≈ 2170 µM) | > 512 |
| Cc1[nH]cc(CN(C)C)c(=O)c1O | > 512 | 3.29 | > 512 | 512 (≈ 2810 µM) | 3.59 | 256 (≈ 1400 µM) | > 512 |  | > 512 | 512 (≈ 2810 µM) | 512 (≈ 2810 µM) | 512 (≈ 2810 µM) |
| Cc1cc(=O)oc2cc(NC(=O)c3cc(=O)c(O)cn3C)ccc12 |  | 4.49 |  |  | 3.59 |  |  | 3.89 |  |  |  |  |

| Compound | MIC (Aspergillus flavus) [µg/mL] | -logMIC (Staphylococcus aureus) | MIC (Staphylococcus aureus) [µg/mL] | MIC [1] [µg/mL] | -logMIC (Pseudomonas aeruginosa) | MIC (Pseudomonas aeruginosa) [µg/mL] | MIC (Bacillus subtilis) [µg/mL] | -logMIC (Candida albicans) | MIC (Candida albicans) [µg/mL] | MIC (Aspergillus niger) [µg/mL] | MIC (Escherichia coli) [µg/mL] | MIC (Listeria monocytogenes) [µg/mL] |
| --- | --- | --- | --- | --- | --- | --- | --- | --- | --- | --- | --- | --- |
| Cc1cc(=O)oc2cc(NC(=O)c3cc(=O)c(OCc4ccccc4)co3)ccc12 |  | 3.89 |  |  | 3.59 |  |  | 3.89 |  |  |  |  |
| O=C(O)c1cc(=O)c(OCc2ccccc2)co1 |  | 3.59 |  |  | 3.89 |  |  | 3.89 |  |  |  |  |
| Cn1cc(OCc2ccccc2)c(=O)cc1C(=O)Nc1ccccc1 |  | 3.89 |  |  | 3.59 |  |  | 3.89 |  |  |  |  |
| Cn1cc(O)c(=O)cc1C(=O)Nc1ccccc1 |  | 4.8 |  |  | 3.89 |  |  | 3.89 |  |  |  |  |
| Cc1cc(=O)c(O)c(C(=O)Nc2cnc3ccccc3c2)o1 |  | 5.1 |  |  | 3.89 |  |  |  |  |  |  |  |
| Cc1cc(=O)c(O)c(C(=O)Nc2cccc3ccccc23)o1 |  | 3.59 |  |  | 3.89 |  |  | 3.89 |  |  |  |  |
| CCN(CC)Cc1c[nH]c(C)c(O)c1=O | 512 (≈ 2430 µM) | 4.19 | 512 (≈ 2430 µM) | 128 (≈ 609 µM) | 3.29 | 256 (≈ 1220 µM) | > 512 | 3.89 | 512 (≈ 2430 µM) | 512 (≈ 2430 µM) | 512 (≈ 2430 µM) | > 512 |
| Cc1cc(=O)oc2cc(NC(=O)c3cc(=O)c(OCc4ccccc4)cn3C)ccc12 |  | 3.59 |  |  | 3.89 |  |  | 3.89 |  |  |  |  |
| Cc1cc(=O)c(OCc2ccccc2)c(C(=O)Nc2cnc3ccccc3c2)o1 |  | 3.89 |  |  | 3.89 |  |  | 3.89 |  |  |  |  |
| O=C(Nc1ccccc1)c1cc(=O)c(OCc2ccccc2)co1 |  | 3.89 |  |  | 3.59 |  |  | 3.89 |  |  |  |  |
| CCCCn1ccc(=O)c(O)c1C | 256 (≈ 1410 µM) | 3.89 | 256 (≈ 1410 µM) | 256 (≈ 1410 µM) | 3.29 | 512 (≈ 2830 µM) | 512 (≈ 2830 µM) | 3.59 | 256 (≈ 1410 µM) | 256 (≈ 1410 µM) | 512 (≈ 2830 µM) | > 512 |
| CCCn1ccc(=O)c(O)c1C | 256 (≈ 1530 µM) | 3.29 | 16 (≈ 95.7 µM) | 128 (≈ 766 µM) | 3.89 | 512 (≈ 3060 µM) | 256 (≈ 1530 µM) | 3.29 | 256 (≈ 1530 µM) | 512 (≈ 3060 µM) | 128 (≈ 766 µM) | 512 (≈ 3060 µM) |
| O=C(O)c1cn(C2CC2)c2cc(N3CCNCC3)c(F)cc2c1=O [CIPROFLOXACIN] |  |  | 0.5 (≈ 1.51 µM) | 1 (≈ 3.02 µM) |  |  | 0.06 (≈ 0.181 µM) |  |  |  |  | 1 (≈ 3.02 µM) |
| CC(=O)N1CCN(c2ccc(OCC3COC(Cn4ccnc4)(c4ccc(Cl)cc4Cl)O3)cc2)CC1 (stereo unspecified) [KETOCONAZOLE] | 8 (≈ 15.1 µM) |  |  |  |  |  |  |  | 2 (≈ 3.76 µM) | 4 (≈ 7.53 µM) |  |  |
| O=c1cc(CO)occ1O [KOJIC ACID] |  | 3.59 |  |  | 3.89 |  |  | 3.89 |  |  |  |  |

Source: ChEMBL document CHEMBL1137743, “Synthesis, antimicrobial evaluation and QSAR study of some 3-hydroxypyridine-4-one and 3-hydroxypyran-4-one derivatives” (2009)
